Activity calls are given as the source filed them. The calls are words filed in the database; no cut-off is given here.
Assays:
[1] = system: PC-12; assay: Neuroprotective activity in rat PC12 cells assessed as reversal of Abeta1-42 decreased in Bcl-2 expression level at 10 uM preincubated for 3 hrs followed by Abeta1-42 induction and measured after 24 hrs by Western blot analysis; format: functional, cell-based; conditions: time 27.0 hrs
Procedure, shortened: (§1)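 Aβ1–42 challenge in PC12 cells was 10 μM for 24 h after 3 h pretreatment at 10 μM. SP600125 (1.25 μM) was added 0.5 h before pretreatment where used. Cells were lysed in RIPA and protein measured by BCA. Blotting used PVDF transfer, 5% BSA/TBST block for 2 h, primaries 1:1000 overnight at 4 °C, and HRP secondary for 2 h. Bcl-2/Bax ratio and band intensities were quantified.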

[2] = system: Mus musculus; assay: Anti-alzheimer activity in hippocampus of APP/PS1 dE9 double transgenic mouse model assessed as decrease in the level of caspase-3 activation at 10 mg/kg, ip administered once daily for 30 consecutive days by Western blot analysis; format: functional, organism-based; conditions: time 30.0 day
Procedure, shortened: (§2)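 Hippocampal homogenates from dosed APP/PS1 mice were extracted in RIPA and protein measured by BCA. Samples were run by SDS electrophoresis, transferred to 0.22 μm PVDF for 90 min, blocked with 5% BSA in TBST for 2 h at RT, and probed with primaries 1:1000 overnight at 4 °C. HRP secondary was applied for 2 h at RT.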

[3] = system: PC-12; assay: Neuroprotective activity against Abeta1-42 induced rat PC12 cells assessed as reduction in ROS level at 10 uM preincubated for 3 hrs followed by Abeta1-42 induction and measured after 24 hrs by y DCFH2-DA probe based analysis; format: functional, cell-based; conditions: time 27.0 hrs
Procedure, shortened: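 PC12 cells were pretreated 3 h at 10 μM, then given 10 μM Aβ1–42 for 24 h. Cells were loaded with DCFH-DA 10 μM in FBS-free DMEM for 30 min in the dark and washed. Fluorescence was read at Ex 488/Em 525 nm.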

[4] = system: PC-12; assay: Neuroprotective activity against in Abeta1-42 induced rat PC12 cells assessed as effect on cleaved caspase-3 level at 10 uM preincubated for 3 hrs followed by Abeta1-42 induction and measured after 24 hrs in the presence of SP600125 by Western blot analysis; format: functional, cell-based; conditions: time 27.0 hrs; procedure, shortened: as §1
[5] = system: Mus musculus; assay: Anti-alzheimer activity in cortex of APP/PS1 dE9 double transgenic mouse model assessed as reduction in neuronal apoptosis at 1 to 10 mg/kg, ip administered once daily for 30 consecutive days by immunofluorescence analysis; format: functional, organism-based; conditions: dose 1-10 mg/kg, time 30.0 day
Procedure, shortened: (§3)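 Brains from dosed female APP/PS1 mice (10 months) were fixed in 4% paraformaldehyde at 4 °C for 24–48 h, taken through a sucrose gradient and OCT, and cut into 15 μm sections. Sections were permeabilized with 0.3% Triton X-100, blocked in 10% BSA for 1 h, and incubated with primary antibody overnight at 4 °C (1:200). Secondary was 1:500 for 1 h at 25 °C, with DAPI counterstain and confocal imaging, in triplicate.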

[6] = system: Mus musculus; assay: Anti-alzheimer activity in hippocampus of APP/PS1 dE9 double transgenic mouse model assessed as reduction in amyloid beta plaque deposition at 1 to 10 mg/kg, ip administered once daily for 30 consecutive days by immunofluorescence staining; format: functional, organism-based; conditions: dose 1-10 mg/kg, time 30.0 day; procedure, shortened: as §3
[7] = system: PC-12; assay: Induction of apoptosis in Abeta1-42 induced rat PC12 cells assessed as necrosis at 10 uM preincubated for 3 hrs followed by Abeta1-42 induction and measured after 24 hrs by Annexin V-FITC/PI staining based flow cytometry analysis (reference value: 0.0%); format: functional; conditions: time 27 hrs
[8] = system: Mus musculus; assay: Anti-alzheimer activity against APP/PS1 dE9 double transgenic mouse model assessed as increase in time spent in the target quadrant at 10 mg/kg, ip administered once daily for 30 consecutive days measured on day 5 by morris water maze test; format: functional, organism-based; conditions: time 35.0 day
Procedure, shortened: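 Female APP/PS1 mice, 10 months old, about 30 g, 10 per group. Dosing was intraperitoneal in 1× PBS, once daily for one month (1 or 10 mg/kg test; 5 mg/kg donepezil). WT and untreated APP/PS1 controls got PBS. Morris water maze: training days 1–4, averaged escape latency. Day-5 probe trial ran 60 s with the platform removed, recording platform crossings and time per quadrant. Mean ± SEM.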

[9] = system: Mus musculus; assay: Anti-alzheimer activity in hippocampus of APP/PS1 dE9 double transgenic mouse model assessed as decrease in MDA level at 1 to 10 mg/kg, ip administered once daily for 30 consecutive days […]; format: functional, organism-based; conditions: dose 1-10 mg/kg, time 30.0 day
[10] = system: PC-12; assay: Neuroprotective activity against in Abeta1-42 induced rat PC12 cells assessed as effect on ERK protein level at 10 uM preincubated for 3 hrs followed by Abeta1-42 induction and measured after 24 hrs by Western blot analysis; format: functional, cell-based; conditions: time 27.0 hrs; procedure, shortened: as §1
[11] = system: Mus musculus; assay: Anti-alzheimer activity against mouse model APP/PS1 dE9 double transgenic mouse model assessed as improvement in average movement speed at 1 to 10 mg/kg, ip administered once daily for 30 consecutive days measured on day 1 by novel object recognition test; format: functional, organism-based; conditions: dose 1-10 mg/kg, time 31.0 day
[12] = system: PC-12; assay: Neuroprotective activity in rat PC12 cells assessed as reversal of Abeta1-42 induced caspase-3 activation at 10 uM preincubated for 3 hrs followed by Abeta1-42 induction and measured after 24 hrs by Western blot analysis; format: functional, cell-based; conditions: time 27.0 hrs
Procedure, shortened: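 PC12 cells (DMEM, 10% FBS, 37 °C, 5% CO2) pretreated 3 h, then given 10 μM Aβ1–42 oligomer (10 mM DMSO stock aged 7 days at 37 °C, diluted in medium) for 24 h. RIPA lysates were blotted on PVDF, blocked in 5% BSA/TBST, and probed overnight at 4 °C for cleaved caspase-3 (1:1000), then HRP secondary. Band intensity was quantified; mean ± SEM of three experiments.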

[13] = system: Mus musculus; assay: Anti-alzheimer activity in hippocampus of APP/PS1 dE9 double transgenic mouse model assessed as increase in […] at 1 to 10 mg/kg, ip administered once daily for 30 consecutive days […]; format: functional, organism-based; conditions: dose 1-10 mg/kg, time 30.0 day
Procedure, shortened: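 Hippocampal tissue from dosed APP/PS1 mice was lysed in RIPA. SOD activity was read by WST-8/xanthine oxidase formazan kit assay and MDA by lipid peroxidation kit, with absorbance on a microplate reader.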

[14] = system: Mus musculus; assay: Anti-alzheimer activity in hippocampus of APP/PS1 dE9 double transgenic mouse model assessed as suppression in p-JNK level at 10 mg/kg, ip administered once daily for 30 consecutive days by Western blot analysis; format: functional, organism-based; conditions: time 30.0 day; procedure, shortened: as §2
[15] = system: PC-12; assay: Neuroprotective activity against Abeta1-42 induced rat PC12 cells assessed as increase in cell viability at 10 uM preincubated for 3 hrs followed by Abeta1-42 induction and measured after 24 hrs by MTT assay; format: functional, cell-based; conditions: time 27.0 hrs
Procedure, shortened: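 PC12 cells were seeded at 5×10^3/well and pretreated 3 h with test compound (range or 10 μM), with or without SP600125 1.25 μM for 0.5 h beforehand. Cells were then exposed to 10 μM Aβ1–42 oligomers for 24 h. MTT 0.5 mg/mL was added for 3–4 h, formazan dissolved in DMSO, and absorbance read at 570 nm. Viability is given as % of control.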

[16] = system: PC-12; assay: Induction of apoptosis in Abeta1-42 induced rat PC12 cells assessed as late apoptosis at 10 uM preincubated for 3 hrs followed by Abeta1-42 induction and measured after 24 hrs by Annexin V-FITC/PI staining based flow cytometry analysis (reference value: 0.7%); format: functional; conditions: time 27 hrs
[17] = system: Mus musculus; assay: Anti-alzheimer activity in hippocampus of APP/PS1 dE9 double transgenic mouse model assessed as decrease in the level of Bax at 10 mg/kg, ip administered once daily for 30 consecutive days by Western blot analysis; format: functional, organism-based; conditions: time 30.0 day; procedure, shortened: as §2

## C=C[C@@]1(C)Cc2occ(C)c2[C@@H]2OC(=O)C(=C)[C@@H]21 [ISOLINDERALACTONE]
[1]
  Activity: Active
[2]
  Activity: Active
[3]
  Activity: Active
[4]
  Activity: inactive
[5]
  Activity: Active
[6]
  Activity: Active
[7]
  Activity: 0%
[8]
  Activity: Active
[9]
  Activity: Active
[10]
  Activity: inactive
[11]
  Activity: Active
[12]
  Activity: Active
[13]
  Activity: Active
[14]
  Activity: Active
[15]
  Activity: Active
[16]
  Activity: 0.4%
[17]
  Activity: Active
